Key:
[1] = Etiological profile of hyperprolactinemia, Endocrine OPD; assay type: in vivo, human; conditions: 50 subjects with hyperprolactinemia; use of drugs 56% of etiologies; Domperidone with and without PPI
[2] = Hyperprolactinemia in patients referred to a tertiary care hospital; assay type: in vivo, human; conditions: for drug-induced hyperprolactinemia with prolactin levels less than 100 ng/ml: number of cases / drug-induced hyperprolactinemia with prolactin levels greater than 100 ng/ml: number of cases: 11 drug-induced cases among 58
[3] = assay type: in vivo, human
Case: hypomagnesemia = assay type: in vivo, human; conditions: single child, Tab. MgO 200mg TID
[4] = Case: Chiari Frommel syndrome treated with bromocriptine; assay type: in vivo, human; conditions: single patient, 2.5mg for one month
[5] = Case: ACTH and prolactin co-secreting pituitary adenoma treated with cabergoline; assay type: in vivo, human; conditions: single patient
[6] = Giant prolactinoma case series, response to cabergoline; assay type: in vivo, human; conditions: follow-up MRI in 17 patients
Method in brief: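 Patients with giant prolactinoma all received cabergoline, dose range 0.5-7 mg/week, over a mean follow-up of 11.78 ± 14.89 months. Tumour shrinkage was judged against the baseline maximum tumour dimension on follow-up MRI, which was available for 17 patients.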

[7] = Case: cabozantinib for metastatic MTC; assay type: in vivo, human; conditions: single patient
[8] = ref not given, cited from earlier work
[9] = Case: diazoxide in Prader-Willi Syndrome; assay type: in vivo, human; conditions: child with PWS
[10] = assay type: in vivo, human; remark: listed apart in the source
Method in brief: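 Observational study of 167 diabetic outpatients seen January–June 2023. All had HbA1c, FPG and PPG uncontrolled on two or three oral hypoglycaemic agents and were unwilling to start insulin. Imeglimin was added as the third or fourth agent, and FPG, PPG, HbA1c and adverse effects were recorded afterwards.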

[11] = Orlistat vs orlistat + resveratrol in overweight/obese subjects, 12 weeks; assay type: in vivo, human
[12] = assay type: in vivo, human; conditions: orlistat 120 mg thrice daily, mean [SD]
[13] = Semaglutide in type 2 diabetes, cross sectional study; assay type: in vivo, human; conditions: Likert 5-point scale
[14] = Case series: immune check point inhibitor induced endocrine dysfunction; assay type: in vivo, human; conditions: series of ten patients with IRAE
[15] = Case: nivolumab induced endocrine dysfunction; assay type: in vivo, human; conditions: single patient, 240 mg fortnightly, after 10 cycles
[16] = Case: growth hormone therapy in short stature with Crohn's disease; assay type: in vivo, human; conditions: single patient
[17] = fulminant hepatic failure, fatal
[18] = last Ketoconazole dose the night before surgery, isoflurane anaesthesia
[19] = single patient on Ketoconazole 1200 mg/day and spironolactone 200 mg/day

Compound: O=c1[nH]c2ccccc2n1CCCN1CCC(n2c(=O)[nH]c3cc(Cl)ccc32)CC1 [Domperidone]
- Among the drugs causing hyperprolactinemia: share of cases [1]: 53.57%
- drug-induced hyperprolactinemia with prolactin levels less than 100 ng/ml: number of cases [2]: 3 cases

Compound: CC(=O)N1CCN(c2ccc(OCC3COC(Cn4ccnc4)(c4ccc(Cl)cc4Cl)O3)cc2)CC1 (centres unmarked) [Ketoconazole]
- ALT, 5th post operative day [3, 17]: 5053 U/L
- AST, 5th post operative day [3, 17]: 7844 L⁻¹
- GGT, 5th post operative day [3, 17]: 207 U/L
- INR, 5th post operative day [3, 17]: > 11
- PT, 5th post operative day [3, 17]: > 120 s
- aPTT, 5th post operative day [3, 17]: > 180 s
- ALT, 4th post operative day [3, 18]: 433 U/L
- AST, 4th post operative day [3, 18]: 370 U/L
- GGT, 4th post operative day [3, 18]: 233 U/L
- ALT before the surgery [3, 19]: 30 IU/ml
- AST before the surgery [3, 19]: 27 IU/ml

Compound: [O]=[Mg] [MgO]
- calcium on treatment (Case: hypomagnesemia): 9.2 mg/dL
- Serum Magnesium on treatment (Case: hypomagnesemia; at presentation 0.4mg/dl): 1.2 mg/dL

Compound: Cc1cc2c(s1)Nc1ccccc1N=C2N1CCN(C)CC1 [Olanzapine]
- Among the drugs causing hyperprolactinemia: share of cases [1]: 3.57%

Compound: Cc1nc2n(c(=O)c1CCN1CCC(c3noc4cc(F)ccc34)CC1)CCCC2 [Risperidone]
- Among the drugs causing hyperprolactinemia: share of cases [1]: 7.14%
- drug-induced hyperprolactinemia with prolactin levels greater than 100 ng/ml: number of cases [2]: 1 cases
- drug-induced hyperprolactinemia with prolactin levels less than 100 ng/ml: number of cases [2]: 1 cases

Compound: CN[C@H]1CC[C@@H](c2ccc(Cl)c(Cl)c2)c2ccccc21 [Sertraline]
- Among the drugs causing hyperprolactinemia: share of cases [1]: 3.57%

Compound: CC(C)C[C@H]1C(=O)N2CCC[C@H]2[C@]2(O)O[C@](NC(=O)[C@@H]3C=C4c5cccc6[nH]c(Br)c(c56)C[C@H]4N(C)C3)(C(C)C)C(=O)N12 [bromocriptine]
- effect on galactorrhea [4]: Milk secretion was slowed down

Compound: C=CCN1C[C@H](C(=O)N(CCCN(C)C)C(=O)NCC)C[C@@H]2c3cccc4[nH]cc(c34)C[C@H]21 [cabergoline]
- outcome at increased dose ([5]; cabergoline 2mg/week): developed adrenal insufficiency
- Follow up prolactin ([5]; on cabergoline 0.5mg/week, before dose increase): 15737 miu/l
- Stimulated cortisol ([5]; post 3 days of cabergoline 0.5mg/week): 535 nmol/L
- 8am cortisol ([5]; post 3 days of cabergoline 0.5mg/week, before 525nmol/l): 132 nmol/L
- Prolactin ([5]; post 3 days of cabergoline 0.5mg/week, before 20982miu/l): 9215 miu/l
- Tumor shrinkage <50%, share of patients ([6]; 2 patients): 11.76%
- disappearance of radiologically detectable tumor, share of patients ([6]; 2 patients): 11.76%
- Tumor shrinkage of >50% from the baseline, share of patients ([6]; 13 patients): 76.47%

Compound: COc1cc2nccc(Oc3ccc(NC(=O)C4(C(=O)Nc5ccc(F)cc5)CC4)cc3)c2cc1OC [cabozantinib]
- response of metastatic MTC [7]: good response
- tolerability [7]: stopped due to side effects

Compound: COc1cc(CNC(=O)CCCC/C=C/C(C)C)ccc1O [capsaicin]
- pain control, capsaicin lotion compared with placebo ([8]; analysis on treatment intention, all pain measures): insignificant improvement in pain control
- pain relief, topical capsaicin cream […], multicenter controlled trial ([8]; initial results, vs placebo): more relief of the pain associated with diabetic neuropathy than placebo
- tolerability, capsaicin […] cream ([8]; may lead to withdrawal from the study): local skin irritation, which is often mild and transient
- pain relief, capsaicin […] cream applied to the painful area ([8]; painful diabetic neuropathy): significant pain relief
- pain relief, topical capsaicin […] for four to six weeks [8]: either complete or significant relief

Compound: CC1=NS(=O)(=O)c2cc(Cl)ccc2N1 [diazoxide]
- tolerability ([9]; 3 mg/kg/d): well tolerated
- effect on hyperphagia ([9]; 3 mg/kg/d in two divided doses, after 3 weeks): perceptible reduction in hyperphagia

Compound: C[C@H]1N=C(N(C)C)N=C(N)N1 [imeglimin]
- most common adverse effect ([10]; n=167): gastrointestinal issues
- HbA1c after imeglimin was added ([10]; n=167, add-on to two or three OHAs, baseline 9.1±1.8, p=0.004): 7.2±1.2
- FPG after imeglimin was added ([10]; n=167, add-on to two or three OHAs, baseline 176.61±45.75, p=0.013): 108.05±24.79
- PPG after imeglimin was added ([10]; n=167, add-on to two or three OHAs, baseline 247.86±68.17, p=0.020): 156.49±38.53

Compound: CCN1CCC[C@H]1CNC(=O)c1cc(S(N)(=O)=O)ccc1OC [levosulpiride]
- drug-induced hyperprolactinemia with prolactin levels greater than 100 ng/ml: number of cases [2]: 5 cases
- drug-induced hyperprolactinemia with prolactin levels less than 100 ng/ml: number of cases [2]: 1 cases
- prolactin levels in drug-induced hyperprolactinemia ([2]; statement of the conclusion): > 100 ng/mL

Compound: CCCCCCCCCCC[C@@H](C[C@@H]1OC(=O)[C@H]1CCCCCC)OC(=O)[C@H](CC(C)C)NC=O [orlistat]
- diarrhoea, number of patients [11]: 7 patients
- weight loss, patients with diabetes with a BMI >=30 ([11]; sub-group, p=0.045): -1.04 kg
- weight loss, patients with diabetes with steatosis ([11]; sub-group, p=0.048): -0.44 kg
- weight loss compared to baseline ([11]; thrice daily, 247 completers, mean body weight ~80 kg): -2.92 kg
- mean weight loss after 2 months, group 2 ([12]; patients with diabetes): 6.3 [4.9] %
- mean weight loss after 4 months, group 2 ([12]; patients with diabetes): 8.7 [4.7] %
- mean weight loss after 6 months, group 2 ([12]; patients with diabetes): 12.9 [2.4] %
- mean weight loss after 2 months, group 1 ([12]; patients without diabetes): 7.1 [6.1] %
- mean weight loss after 4 months, group 1 ([12]; patients without diabetes): 14.6 [12.9] %
- mean weight loss after 6 months, group 1 ([12]; patients without diabetes): 16.1 [6.7] %
- mean weight loss after 2 months, group 3 ([12]; prediabetic patients): 6 [2.6] %
- mean weight loss after 4 months, group 3 ([12]; prediabetic patients): 15.5 [15.4] %
- mean weight loss after 6 months, group 3 ([12]; prediabetic patients): 15.8 [6.2] %

Compound: CC[C@H](C)[C@H](NC(=O)[C@H](Cc1ccccc1)NC(=O)[C@H](CCC(=O)O)NC(=O)[C@H](CCCCNC(=O)COCCOCCNC(=O)COCCOCCNC(=O)CC[C@H](NC(=O)CCCCCCCCCCCCCCCCC(=O)O)C(=O)O)NC(=O)[C@H](C)NC(=O)[C@H](C)NC(=O)[C@H](CCC(N)=O)NC(=O)CNC(=O)[C@H](CCC(=O)O)NC(=O)[C@H](CC(C)C)NC(=O)[C@H](Cc1ccc(O)cc1)NC(=O)[C@H](CO)NC(=O)[C@H](CO)NC(=O)[C@@H](NC(=O)[C@H](CC(=O)O)NC(=O)[C@H](CO)NC(=O)[C@@H](NC(=O)[C@H](Cc1ccccc1)NC(=O)[C@@H](NC(=O)CNC(=O)[C@H](CCC(=O)O)NC(=O)C(C)(C)NC(=O)[C@@H](N)Cc1cnc[nH]1)[C@@H](C)O)[C@@H](C)O)C(C)C)C(=O)N[C@@H](C)C(=O)N[C@@H](Cc1c[nH]c2ccccc12)C(=O)N[C@@H](CC(C)C)C(=O)N[C@H](C(=O)N[C@@H](CCCNC(=N)N)C(=O)NCC(=O)N[C@@H](CCCNC(=N)N)C(=O)NCC(=O)O)C(C)C [semaglutide]
- patients rating strongly agree or agree for adverse event: diarrhoea [13]: 91.3%
- patients rating strongly agree or agree for adverse event: loss of appetite [13]: 87.4%
- patients rating strongly agree or agree for adverse event: nausea [13]: 93.5%

Compound: nivolumab
- patients with isolated thyroid dysfunction on the drug [14]: five
- immune-related adverse events diagnosed [15]: checkpoint inhibitor induced diabetes mellitus (CPI-DM) and central adrenal insufficiency

Compound: rHGH: recombinant growth hormone injection
- catchup growth ([16]; 0.18mg/kg/week, 6 months): 7 cm
- growth thereafter at higher doses ([16]; 0.3mg/kg/week, undiagnosed Crohn's disease): height remained static

From PMC10870986 (Indian Journal of Endocrinology and Metabolism, 2023)
